In ChEMBL document CHEMBL1131133, “A novel class of adenosine A3 receptor ligands. 1. 3-(2-Pyridinyl)isoquinoline derivatives” (J Med Chem, 1998):

How the values were obtained:
[1] = biological target: T1, Adenosine receptor A1 (Rattus norvegicus) (UniProt P25099); assay: Displacement of specific [3H]DPCPX binding at rat cortical membrane (Adenosine A1 receptor) at concentration of […].
T1 sequence (whole entry): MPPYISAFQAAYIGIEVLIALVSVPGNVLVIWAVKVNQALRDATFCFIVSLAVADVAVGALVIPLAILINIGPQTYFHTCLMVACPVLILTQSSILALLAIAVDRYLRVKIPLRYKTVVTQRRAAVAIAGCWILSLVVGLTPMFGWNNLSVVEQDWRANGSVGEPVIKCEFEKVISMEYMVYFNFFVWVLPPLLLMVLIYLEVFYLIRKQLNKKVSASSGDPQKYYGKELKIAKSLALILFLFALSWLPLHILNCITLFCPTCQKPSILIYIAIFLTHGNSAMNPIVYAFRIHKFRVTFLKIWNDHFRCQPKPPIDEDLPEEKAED
In short: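 A1 binding used rat cortical membranes and [3H]DPCPX. Percentage displacement of specific binding was measured at one fixed test-compound concentration (n = 2-3).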

[2] = biological target: Adenosine receptor A2a (Rattus norvegicus) (UniProt P30543); assay: Displacement of specific [3H]CGS-21680 binding in rat striatal membrane (Adenosine A2A receptor) at concentration of […].; assay type: cell membranes; details: Striatum
In short: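 A2A binding used rat striatal membranes and [3H]CGS 21680. Percentage displacement of specific binding was measured at one fixed test-compound concentration (n = 2-3).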

Adenosine receptor A3 [3] = biological target: T2, Adenosine receptor A3 (Homo sapiens, UniProt P0DMS8); assay: biochemical
T2 sequence (P0DMS8 whole entry): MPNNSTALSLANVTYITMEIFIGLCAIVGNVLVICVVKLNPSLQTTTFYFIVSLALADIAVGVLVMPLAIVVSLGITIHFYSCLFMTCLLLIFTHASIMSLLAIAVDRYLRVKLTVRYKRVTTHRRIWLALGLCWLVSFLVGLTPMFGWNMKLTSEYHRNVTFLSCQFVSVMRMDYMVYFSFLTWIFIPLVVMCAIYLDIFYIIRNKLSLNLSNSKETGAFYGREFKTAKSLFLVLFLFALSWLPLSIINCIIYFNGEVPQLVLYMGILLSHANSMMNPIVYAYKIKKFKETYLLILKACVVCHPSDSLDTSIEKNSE

Adenosine receptor A3 [4] = biological target: T2, Adenosine receptor A3; assay: Displacement of specific [125I]AB-MECA binding at human adenosine A3 receptor expressed in HEK 293 cells.; assay type: cell-based, HEK293
[5] = biological target: T3, Adenosine receptor A3 (Homo sapiens) (UniProt P0DMS8); assay: Displacement of [125I]AB-MECA from human adenosine A3 receptor expressed in HEK 293 cells at […]; assay type: cell-based; details: HEK293
T3 sequence (whole entry): T2 sequence (P0DMS8 whole entry)
In short: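 Membranes from HEK 293 cells stably expressing the human A3 receptor were incubated with [125I]AB-MECA. Percentage displacement of specific binding was measured at a single test-compound concentration (n = 2-3).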

Chain of Adenosine receptor A2a (Rattus norvegicus) (P30543 whole entry): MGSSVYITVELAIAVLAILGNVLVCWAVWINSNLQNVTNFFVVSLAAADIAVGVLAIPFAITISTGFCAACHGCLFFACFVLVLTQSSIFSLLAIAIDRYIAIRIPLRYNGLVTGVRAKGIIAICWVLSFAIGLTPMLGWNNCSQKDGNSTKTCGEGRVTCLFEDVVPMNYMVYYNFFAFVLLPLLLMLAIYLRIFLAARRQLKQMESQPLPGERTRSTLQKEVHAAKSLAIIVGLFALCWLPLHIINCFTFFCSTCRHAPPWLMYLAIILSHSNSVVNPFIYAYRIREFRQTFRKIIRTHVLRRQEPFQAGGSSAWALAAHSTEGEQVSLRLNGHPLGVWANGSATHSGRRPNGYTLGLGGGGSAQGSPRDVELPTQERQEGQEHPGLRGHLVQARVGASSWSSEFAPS

| Displacement [1] [%] | Displacement [2] [%] | SMILES | further results |
| --- | --- | --- | --- |
| 0 | 0 | Cc1cccc(C)c1C(=O)N(C(=O)c1c(C)cccc1C)c1nc(-c2ccccn2)cc2ccccc12 | – |
| 30 | 25 | CCc1nc(-c2ccccn2)cc2ccccc12 | – |
| 43 | 0 | COc1cccc(C(=N)Nc2nc(-c3ccccn3)cc3ccccc23)c1 | – |
| – | 5 | CC(C(=O)c1ccccc1)c1nc(-c2ccccn2)cc2ccccc12 (stereo unspecified) | – |
| – | 54 | CS(=O)(=O)c1nc(-c2ccccn2)cc2ccccc12 | – |
| 12 | 34 | Cc1ccc(C(=N)Nc2nc(-c3ccccn3)cc3ccccc23)cc1 | – |
| 43 | 29 | Clc1nc(-c2ccccn2)cc2ccccc12 | – |
| – | 7 | CSc1nc(-c2ccccn2)cc2ccccc12 | – |
| 21 | 2 | N=C(Nc1nc(-c2ccccn2)cc2ccccc12)c1ccc(Cl)c(Cl)c1 | – |
| 18 | 5 | COc1ccc(C(=N)Nc2nc(-c3ccccn3)cc3ccccc23)cc1 | – |
| 47 | – | N=CNc1nc(-c2ccccn2)cc2ccccc12 | – |
| 34 | 18 | CC(=O)N(C(C)=O)c1nc(-c2ccccn2)cc2ccccc12 | – |
| 49 | 14 | N=C(Nc1nc(-c2ccccn2)cc2ccccc12)c1cccc(Cl)c1 | – |
| – | – | Nc1nc2ccc(Cl)cc2c2nc(-c3ccco3)nn12 [CGS-15943] | Ki (Adenosine receptor A3 [3]): 0.0079 µM; Ki (Adenosine receptor A3 [4]): 0.143 µM |
| 20 | 7 | N=C(Nc1nc(-c2ccccn2)cc2ccccc12)c1ccc(Cl)cc1 | – |
| – | 31 | c1ccc(-c2nc(-c3ccccn3)cc3ccccc23)cc1 | – |
| – | 19 | COc1nc(-c2ccccn2)cc2ccccc12 | – |
| – | 35 | Oc1nc(-c2ccccn2)cc2ccccc12 | – |
| – | – | COC(=O)C1=C2C=CN(C)C=C2c2nc(-c3ccccc3)nn2C1 | Ki (Adenosine receptor A3 [4]): 0.172 µM |
| 34 | – | N=C(Nc1nc(-c2ccccn2)cc2ccccc12)c1ccccc1 | – |
| 43 | 0 | Cc1cccc(C(=N)Nc2nc(-c3ccccn3)cc3ccccc23)c1 | – |
| 19 | 28 | Nc1nc(-c2ccccn2)cc2ccccc12 | Displacement [5]: 17% |
